Most compounds without a hit are left out; they make up all but 3.2% or so of the library.
DAX1 inh-1 – DAX1 (NR0B1) inhibitors, primary screen, cell-based, HEK293, Gal4-DAX1, luciferase luminescence. Nuclear receptor subfamily 0 group B member 1 (Homo sapiens), P51843. hit rate 0.99% among 340,000. HEK293 Gal4-DAX1 luciferase reporter. AID 504766, 2011. inhibition, % at 6.75 µM;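 active = inhibition above the mean over all tested compounds plus 3 SD, cut at about 4.2% in these data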;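 note: 0% = DAX1-transfected cells with DMSO and 100% = empty-vector control cells with DMSO; inhibition shows as a rise in luminescence from relieved DAX1 repression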
NR2E3 ag-1 – inhibitors of NR2E3-RetCOR corepressor binding, primary screen, NR2E3 agonist project, biochemical, TR-FRET, GST-NR2E3, biotin-RetCOR; Photoreceptor-specific nuclear receptor (Homo sapiens), Q9Y5X4; 1536-well; inhibition of corepressor binding, % at 4.78 µM; hit rate 0.12% among 320,000;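 active = percent inhibition above the cutoff of mean plus 3 SD of all tested compounds, set per screening campaign, cut at about 20% in these data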;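 note: 0% = DMSO wells and 100% = biotin wells as full block of FRET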
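System: GST-NR2E3 and biotin-RetCOR proteins; probe or stimulus: 7 nM biotin-RetCOR; doses: compound at 4.8 µM, single dose; schedule: Compound–protein incubation for 5 h at 4 °C; detection: time-resolved FRET; read-out: percent inhibition; controls: biotin wells as high control, 0.6% DMSO wells as low control; format: 1536-well plates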
SMARCA2 activ – SMARCA2 (BRM) function activators, primary screen, cell-based, luminescence, high throughput; MG213 cells, MMTV-luciferase reporter, dexamethasone, overnight; AID 652017, 2013; activation, % at 9.1 µM; hit rate 1% among 370,000; in the data active = activation above about 7.8%;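 note: 0% = vehicle wells and 100% = reference activator wells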
DAX1 inh-2 – DAX1 (NR0B1) inhibitors on StAR promoter, primary screen, cell-based, luminescence, SF-1 (NR5A1), full-length DAX-1; HEK293T StAR-luciferase reporter, SF-1/DAX-1 repression relief; inhibition, % at 6.8 µM; hit rate 1.1% among 370,000; AID 652010, 2013;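 active = inhibition above the mean over all tested compounds plus 3 SD, cut at about 3.6% in these data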;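 note: 0% = DAX-1 cells with DMSO and 100% = cells lacking DAX-1 with DMSO; higher inhibition means more luminescence from relief of DAX-1 repression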
NR2E3 ag-2 – NR2E3 agonists in two-hybrid cells, primary screen, cell-based, luminescence, CHO-S, Gal4-NCOR/VP16-NR2E3 | Photoreceptor-specific nuclear receptor (Homo sapiens), Q9Y5X4 | luciferase | inhibition of corepressor binding, % at 3.98 µM | hit rate 0.35% among 360,000 | AID 602229, 2012;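 active = inhibition above the mean of all tested compounds plus 3 SD, cut at about 70% in these data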;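 note: 0% = DMSO with NR2E3 transfected cells and 100% = cells lacking NR2E3 construct; higher means lower luciferase signal from less NR2E3 corepressor binding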
JMJD2C inh – inhibitors of GASC-1 histone demethylase, primary screen, biochemical, fluorescence, DELFIA europium | hit rate 0.069% among 330,000 | inhibition, % at 2.35 µM | Lysine-specific demethylase 4C (Homo sapiens), Q9H3R0 | GST-JMJD2C(1-420) H3K9me3 demethylation;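 active = more than half of a compound's replicate wells show inhibition beyond 50%, single wells judged on their own value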;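 note: signal counts dimethyl H3K9 product captured on neutravidin plate; 0% = median of DMSO wells and 100% = 0.3 times that DMSO median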
Target sequence (Q9H3R0 1-420 limits assumed): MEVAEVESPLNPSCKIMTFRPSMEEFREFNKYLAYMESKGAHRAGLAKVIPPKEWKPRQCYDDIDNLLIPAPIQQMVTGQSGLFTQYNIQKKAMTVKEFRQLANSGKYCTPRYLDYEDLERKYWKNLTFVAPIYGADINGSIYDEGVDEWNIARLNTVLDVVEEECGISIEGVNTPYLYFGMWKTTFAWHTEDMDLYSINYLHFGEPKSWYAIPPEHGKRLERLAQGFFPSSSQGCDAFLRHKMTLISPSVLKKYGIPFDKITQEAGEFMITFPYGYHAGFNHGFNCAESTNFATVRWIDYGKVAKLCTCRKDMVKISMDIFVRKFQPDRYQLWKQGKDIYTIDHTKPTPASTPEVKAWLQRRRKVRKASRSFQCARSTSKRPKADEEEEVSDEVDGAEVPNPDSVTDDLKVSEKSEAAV
SMARCA2 act conf – SMARCA2 (BRM) function activators, confirmation, cell-based, luminescence, triplicate; shares compounds with SMARCA2 activ; MG213 cells, MMTV-luciferase with dexamethasone, overnight; MG213 cells expressing E1A, Rb sequestered; DMSO wells 0%, reference activator 100%; activation, % at 9.1 µM; hit rate 30% among 3,500; AID 652260, 2013;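 active = activation above its plate's cutoff, the mean activation of tested wells plus 3 SD, cut at about 7.9% in these data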
GAL4-VP16 Luc – GAL4-VP16 luciferase reporter activation, counter-screen for SMARCA2 (BRM) activator project, cell-based, pG5luc, luminescence, high throughput | shares compounds with SMARCA2 activ | HEK293 GAL4-VP16 pG5luc reporter; scaled: DMSO wells 0%, SAHA wells 100% | activation, % at 9.1 µM | hit rate 41% among 3,500 | AID 686939, 2013;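 active = activation above the solvent-only control well mean plus 3 SD, averaged across control plates, cut at about 5.2% in these data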
The depositor's hits bear a star; x = no result shown.

SMILES | DAX1 inh-1 | NR2E3 ag-1 | SMARCA2 activ | DAX1 inh-2 | NR2E3 ag-2 | JMJD2C inh | SMARCA2 act conf | GAL4-VP16 Luc
COc1ccc(NC(=O)CCSc2ccc(C)cc2)cc1 | -1 | 0 | -1 | 0 | -8 | 5 | x | x
CCN1CCN(c2ccc(S(=O)(=O)N3CCCCC3)cc2NC(=O)/C=C/c2ccc(OC)c(OC)c2)CC1 | 1 | 0 | 6 | 2 | 6 | 8 | x | x
O=C(O)C1Nc2c(Cl)cc(Cl)c(Cl)c2C2C=CCC12 (stereo not drawn) | 1 | 5 | -1 | 0 | -39 | 3 | x | x
Cc1cc(NCCN2CCOCC2)c2ccc3ccccc3c2n1 | 0 | 2 | 11* | 1 | -4 | -2 | 21* | 3
O=C(CCc1ccccc1)Nc1ccc2c(c1)OCCO2 | 2 | -3 | 8.2* | 2 | -64 | -2 | 10* | 11*
Nc1nc(Nc2ccccc2F)sc1C(=O)c1ccccc1 | 2 | 3 | 8.2* | 0 | -105 | -14 | 13* | 6.9*
CCOC(=O)C1CCN(C2=NC(=O)/C(=C/c3ccc(Cl)cc3)S2)CC1 | -1 | 1 | -3 | 0 | -20 | -7 | x | x
COc1ccc(NC(=O)c2ccc([N+](=O)[O-])o2)cc1 | 0 | -2 | 12* | -1 | 28 | 2 | 29* | 3
CCC/C(=C1/c2ccccc2C(=O)N1c1ccccc1)c1ccc(C=O)o1 | x | x | -2 | -1 | x | x | x | x
C/C(=N\NC(=O)c1ccc2c(c1)OCO2)c1ccc(NC(=O)CCCC(=O)O)cc1 | 0 | x | 8.3* | 2 | -49 | -2 | -5 | 1
CCOC(=O)CCSc1nc(C)c2cc(OC)ccc2n1 | 0 | 2 | 10* | 2 | -18 | 6 | 9.0* | 11*
COc1cc(C2Oc3ccccc3C=C2[N+](=O)[O-])cc(OC)c1OC (stereo not drawn) | x | x | 21* | -2 | -14 | x | -13 | 3
O=C1Nc2ccccc2/C1=N\N=C\c1ccc(O)c(O)c1 | 4.5* | -4 | 9.5* | 0 | -24 | -5 | 2 | 6.4*
Cc1[nH]n(-c2ccccc2)c(=O)c1C=NC1CCCCC1 | 0 | -1 | 2 | 0 | -3 | -5 | x | x
CCOC(=O)c1cc2sccc2n1CC(=O)C(C)(C)C | 0 | -2 | 10* | 0 | -12 | -6 | -4 | 1
CCOC(=O)c1nn(-c2ccc(Cl)cc2)c2nnc(Cc3ccccc3)c(=O)n12 | 1 | -3 | 12* | 0 | -7 | -5 | -2 | 0
COC(=O)C1CN(Cc2ccc(Cl)cc2)CCS(=O)(=O)N1Cc1cn(Cc2ccc(OC)cc2)nn1 (stereo not drawn) | x | x | 3 | -1 | x | x | x | x
CC1=Nn2c(nc3sc4c(c3c2=O)CCCC4)SC1 | 2 | -2 | 10* | 1 | -41 | -16 | 0 | 1
CC(=O)C(Cl)C(=O)Nc1ccccc1 (stereo not drawn) | 0 | x | 8.5* | -2 | -36 | x | -14 | 0
COc1ccc(CN2CCC(CNC(=O)NCc3ccccc3)CC2)cc1 | x | x | -2 | 1 | x | x | x | x
CC(=O)Nc1ccc2c(c1)CCc1ccccc1-2 | 1 | -1 | 1 | 0 | -24 | -5 | x | x

Source: PubChem BioAssay
